Three molecules from ChEMBL document CHEMBL3525945, “Metabolic switching of BILR 355 in the presence of ritonavir. II. Uncovering novel contributions by gut bacteria and aldehyde oxidase” (Drug Metab Dispos, 2012) can be followed below.

The nature of data set [1]: Drug level in human liver S9 fraction treated with BILR402 at 10 uM by LC-MS/MS analysis in presence of NADPH. In kind it is ADME, subcellular. Conditions: s9, 10 µM. An outline of the steps: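 BILR 402 (10 μM final) was incubated with human liver S9 or cytosol (1 mg/mL protein) in 0.05 M potassium phosphate pH 7.4 at 37 °C. Runs were done with or without 2.5 mM NADPH. Samples at 10, 20, 30 and 60 min were quenched in nevirapine/acetonitrile, filtered and analysed by LC-MS/MS; duplicate.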

Data set [2] deals with Liver microsome. Kind of data set: Drug level in human liver microsomes treated with BILR402 at 1 uM by LC-MS/MS analysis in presence of CYP2C19 inhibitor ticlopidine. In kind it is ADME. An outline of the steps: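 BILR 402 (1 μM) was incubated with human liver microsomes (0.05 mg/mL) for 30 min with NADPH, with or without ticlopidine 20 μM final as CYP2C19 inhibitor. BILR 402 depletion and BILR 355 formation were measured by LC-MS/MS.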

Data set [3] is described as follows: Drug excretion in mouse feces assessed as unchanged drug level. In kind it is ADME, tissue-based. The settings on record: read-out: Drug excretion.
The test system of data set [4] is Liver microsome. Kind of data set: Drug metabolism in human liver microsomes assessed as BILR516 disproportionate human metabolite formation at 5 uM after 60 mins by LC-MS/MS analysis. In kind it is ADME. Conditions: 1 h. An outline of the steps:
(§1)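 Pooled human liver microsomes, cytosol or S9 (1 mg/mL) were incubated with BILR 355 (5 μM final) in 0.05 M potassium phosphate pH 7.4 at 37 °C for 60 min. Microsomes and S9 received 2.5 mM NADPH.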

A short description of data set [5]: Drug excretion in rat feces assessed as metabolite level. In kind it is ADME, tissue-based.
For data set [6], the target named is T1, Cytochrome P450 3A4 (Homo sapiens, UniProt P08684). Kind of data set: Activity at recombinant CYP3A4 (unknown origin) expressed in baculovirus-infected insect cells treated with 10 uM BILR402 assessed as enzyme-mediated compound formation at 10 uM after 4 mins by LC-MS/MS analysis in presence of NADPH.
A short description of data set [7]: Drug metabolism in human liver S9 fraction assessed as BILR516 disproportionate human metabolite formation at 5 uM after 60 mins by LC-MS/MS analysis. In kind it is ADME, subcellular. The settings on record: s9, 1 h. An outline of the steps: as §1
Data set [8] in a line: Drug metabolism in human liver S9 fraction assessed as BILR402 metabolite formation at 5 uM by LC-MS/MS analysis. The settings on record: s9, 5 µM. In kind it is ADME, subcellular. An outline of the steps:
as §1

A short description of data set [9]: Drug excretion in dog feces assessed as metabolite level. In kind it is ADME, tissue-based, Canis lupus familiaris.
A short description of data set [10]: Drug excretion in rat feces assessed as unchanged drug level. The settings on record: read-out: Drug excretion. In kind it is ADME, tissue-based.
In data set [11] the target is T1, Cytochrome P450 3A4. Kind of data set: Activity at recombinant CYP3A4 (unknown origin) expressed in baculovirus-infected insect cells treated with 1 uM BILR402 assessed as enzyme-mediated compound formation after 4 mins by LC-MS/MS analysis in presence of NADPH. In kind it is ADME. An outline of the steps:
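rCYP3A4 (5 pmol/mL) incubated with BILR 402 at 1 or 10 μM in 0.1 M potassium phosphate/5 mM MgCl2, pH 7.4, with NADPH at 37 °C. Remaining BILR 402 and BILR 355 formed were read at 4 min by LC-MS/MS against a labelled internal standard.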

For data set [12], the system named is Liver cytosol. Kind of data set: Drug metabolism in human liver cytosol assessed as BILR516 disproportionate human metabolite formation at 5 uM after 60 mins by LC-MS/MS analysis. In kind it is ADME, tissue-based. Conditions: 1 h. An outline of the steps: as §1
The subject of data set [13] is Liver microsome. Kind of data set: Drug metabolism in human liver microsomes assessed as BILR402 metabolite formation at 5 uM by LC-MS/MS analysis. In kind it is ADME. An outline of the steps:
as §1

Data set [14] can be described thus: Drug excretion in dog feces assessed as unchanged drug level. In kind it is ADME, tissue-based, Canis lupus familiaris. Conditions: read-out: Drug excretion.
The test system of data set [15] is Liver cytosol. Kind of data set: Drug metabolism in human liver cytosol assessed as BILR402 metabolite formation at 5 uM by LC-MS/MS analysis. In kind it is ADME, tissue-based. An outline of the steps:
as §1

Data set [16] can be described thus: Drug excretion in mouse feces assessed as metabolite level. In kind it is ADME, tissue-based.
Substrate in data set [17]: CCN1c2ncc(CCOc3ccnc4ccccc34)cc2C(=O)N(C)c2cccnc21
Kind of data set: Drug metabolism in human liver cytosol assessed as aldehyde-oxidase-mediated BILR516 metabolite formation after 10 mins by Eadie-Hofstee plot analysis. In kind it is ADME, tissue-based. An outline of the steps:
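Human liver cytosol (0.1 mg/mL) was incubated with BILR 402 at 12 concentrations, 0.061–125 μM, for 10 min at 37 °C in 0.05 M potassium phosphate pH 7.4 without NADPH, within the linear range for protein and time. […] Apparent Km and Vmax were derived from the kinetic data.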

T1 sequence (P08684 whole entry): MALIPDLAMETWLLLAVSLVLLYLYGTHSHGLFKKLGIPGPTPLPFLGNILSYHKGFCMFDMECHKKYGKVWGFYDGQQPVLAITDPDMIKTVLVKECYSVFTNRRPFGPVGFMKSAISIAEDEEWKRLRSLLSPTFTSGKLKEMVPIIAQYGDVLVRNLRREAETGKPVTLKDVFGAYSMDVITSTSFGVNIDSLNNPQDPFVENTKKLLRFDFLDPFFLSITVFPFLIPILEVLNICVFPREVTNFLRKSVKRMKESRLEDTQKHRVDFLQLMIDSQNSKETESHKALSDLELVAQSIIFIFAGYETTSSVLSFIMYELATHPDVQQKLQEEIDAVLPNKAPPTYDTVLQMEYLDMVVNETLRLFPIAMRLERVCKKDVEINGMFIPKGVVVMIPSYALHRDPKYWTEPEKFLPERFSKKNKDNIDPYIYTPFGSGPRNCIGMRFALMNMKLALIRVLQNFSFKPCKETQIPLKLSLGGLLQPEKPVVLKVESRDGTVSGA

As for `CCN1c2ncc(CCOc3cc(=O)[nH]c4ccccc34)cc2C(=O)N(C)c2cccnc21`, the Drug metabolism entry in data set [1] is recorded as “metabolite_detected”.
As to `CCN1c2ncc(CCOc3cc[n+]([O-])c4ccccc34)cc2C(=O)N(C)c2cccnc21` [BILR 355], the Drug metabolism result is “metabolite_detected” with Liver microsome [2]; “metabolite_not_detected” in the data set on Liver microsome [4]; 0.9 µM on Cytochrome P450 3A4 [6]; “metabolite_not_detected” in data set [7]; “metabolite_not_detected” in data set [8]; 0.15 µM at Cytochrome P450 3A4 [11]. In addition, the Drug metabolism result in the data set with Liver cytosol [12], with Liver microsome [13] and in the data set on Liver cytosol [15] was “metabolite_not_detected” each time. In addition, the dose excreted in [3], in data set [10] and in [14] was 0% throughout. The Drug excretion in [5], in data set [9] and in [16] was 72.5% in each case.

B1: Aldehyde oxidase (Homo sapiens) (protein)
chain: MDRASELLFYVNGRKVIEKNVDPETMLLPYLRKKLRLTGTKYGCGGGGCGACTVMISRYNPITKRIRHHPANACLIPICSLYGAAVTTVEGIGSTHTRIHPVQERIAKCHGTQCGFCTPGMVMSIYTLLRNHPEPTLDQLTDALGGNLCRCTGYRPIIDACKTFCKTSGCCQSKENGVCCLDQGINGLPEFEEGSKTSPKLFAEEEFLPLDPTQELIFPPELMIMAEKQSQRTRVFGSERMMWFSPVTLKELLEFKFKYPQAPVIMGNTSVGPEVKFKGVFHPVIISPDRIEELSVVNHAYNGLTLGAGLSLAQVKDILADVVQKLPEEKTQMYHALLKHLGTLAGSQIRNMASLGGHIISRHPDSDLNPILAVGNCTLNLLSKEGKRQIPLNEQFLSKCPNADLKPQEILVSVNIPYSRKWEFVSAFRQAQRQENALAIVNSGMRVFFGEGDGIIRELCISYGGVGPATICAKNSCQKLIGRHWNEQMLDIACRLILNEVSLLGSAPGGKVEFKRTLIISFLFKFYLEVSQILKKMDPVHYPSLADKYESALEDLHSKHHCSTLKYQNIGPKQHPEDPIGHPIMHLSGVKHATGEAIYCDDMPLVDQELFLTFVTSSRAHAKIVSIDLSEALSMPGVVDIMTAEHLSDVNSFCFFTEAEKFLATDKVFCVGQLVCAVLADSEVQAKRAAKRVKIVYQDLEPLILTIEESIQHNSSFKPERKLEYGNVDEAFKVVDQILEGEIHMGGQEHFYMETQSMLVVPKGEDQEMDVYVSTQFPKYIQDIVASTLKLPANKVMCHVRRVGGAFGGKVLKTGIIAAVTAFAANKHGRAVRCVLERGEDMLITGGRHPYLGKYKAGFMNDGRILALDMEHYSNAGASLDESLFVIEMGLLKMDNAYKFPNLRCRGWACRTNLPSNTAFRGFGFPQAALITESCITEVAAKCGLSPEKVRIINMYKEIDQTPYKQEINAKNLIQCWRECMAMSSYSLRKVAVEKFNAENYWKKKGLAMVPLKFPVGLGSRAAGQAAALVHIYLDGSVLVTHGGIEMGQGVHTKMIQVVSRELRMPMSNVHLRGTSTETVPNANISGGSVVADLNGLAVKDACQTLLKRLEPIISKNPKGTWKDWAQTAFDESINLSAVGYFRGYESDMNWEKGEGQPFEYFVYGAACSEVEIDCLTGDHKNIRTDIVMDVGCSINPAIDIGQIEGAFIQGMGLYTIEELNYSPQGILHTRGPDQYKIPAICDMPTELHIALLPPSQNSNTLYSSKGLGESGVFLGCSVFFAIHDAVSAARQERGLHGPLTLNSPLTPEKIRMACEDKFTKMIPRDEPGSYVPWNVPI
Consider B1, for which, in data set [17], the Km came to 0.772 µM and the maximal velocity (Vmax) was found to be 0.000337 µmol/min.
